Laboratory results published in ChEMBL document CHEMBL1124974, “Orally potent human renin inhibitors derived from angiotensinogen transition state: design, synthesis, and mode of interaction” (J Med Chem, 1990).

What was measured:
Pepsin A = Pepsin A (Sus scrofa, UniProt P00791); assay: Tested for inhibition of pepsin from porcine
Outline: (§1)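 Run at 37 °C with hemoglobin substrate at pH 3.2 for cathepsin D, casein substrate at pH 2.0 for pepsin.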

[1] = biological target: T1, Angiotensin-converting enzyme (Oryctolagus cuniculus, UniProt P12822); assay: Tested for inhibition of Angiotensin I converting enzyme from rabbit.
T1 sequence (P12822 whole entry): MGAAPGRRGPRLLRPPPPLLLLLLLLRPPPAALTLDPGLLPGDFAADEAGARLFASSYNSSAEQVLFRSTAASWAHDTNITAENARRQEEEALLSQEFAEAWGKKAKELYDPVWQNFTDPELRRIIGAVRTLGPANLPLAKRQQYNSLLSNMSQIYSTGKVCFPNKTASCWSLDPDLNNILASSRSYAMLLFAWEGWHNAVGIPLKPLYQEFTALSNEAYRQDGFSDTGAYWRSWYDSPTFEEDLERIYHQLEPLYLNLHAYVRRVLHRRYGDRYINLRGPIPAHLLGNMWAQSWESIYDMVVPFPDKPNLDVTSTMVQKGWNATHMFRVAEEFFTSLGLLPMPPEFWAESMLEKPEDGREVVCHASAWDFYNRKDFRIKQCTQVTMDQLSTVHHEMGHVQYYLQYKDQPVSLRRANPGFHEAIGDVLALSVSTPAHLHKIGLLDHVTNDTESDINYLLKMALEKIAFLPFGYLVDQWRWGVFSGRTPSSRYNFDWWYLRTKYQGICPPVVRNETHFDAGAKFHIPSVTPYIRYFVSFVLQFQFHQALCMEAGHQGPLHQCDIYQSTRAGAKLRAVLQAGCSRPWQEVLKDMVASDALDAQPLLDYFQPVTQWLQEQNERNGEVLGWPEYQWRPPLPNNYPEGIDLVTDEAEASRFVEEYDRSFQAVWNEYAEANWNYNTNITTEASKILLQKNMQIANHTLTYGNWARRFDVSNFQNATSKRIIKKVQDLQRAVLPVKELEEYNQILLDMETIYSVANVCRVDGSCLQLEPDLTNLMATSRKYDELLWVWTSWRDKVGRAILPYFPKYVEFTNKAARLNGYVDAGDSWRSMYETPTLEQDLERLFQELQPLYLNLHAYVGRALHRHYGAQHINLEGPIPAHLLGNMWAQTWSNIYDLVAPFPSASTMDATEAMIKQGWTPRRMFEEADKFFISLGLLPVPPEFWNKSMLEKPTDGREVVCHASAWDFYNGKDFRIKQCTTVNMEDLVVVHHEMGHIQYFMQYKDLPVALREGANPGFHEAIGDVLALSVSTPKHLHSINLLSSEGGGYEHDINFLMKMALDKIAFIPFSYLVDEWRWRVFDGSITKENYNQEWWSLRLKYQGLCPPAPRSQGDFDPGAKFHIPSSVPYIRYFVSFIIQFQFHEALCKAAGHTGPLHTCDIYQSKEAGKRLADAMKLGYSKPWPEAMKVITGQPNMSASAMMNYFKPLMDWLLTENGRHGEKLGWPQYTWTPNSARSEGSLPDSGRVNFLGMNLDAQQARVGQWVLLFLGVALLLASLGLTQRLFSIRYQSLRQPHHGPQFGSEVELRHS
Outline: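 Inhibition measured at 37 °C with Hip-His-Leu substrate, pH 8.3.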

Renin [2] = biological target: T2, Renin (Homo sapiens, UniProt P00797); assay: Tested for inhibition of renin from human
T2 sequence (P00797 whole entry): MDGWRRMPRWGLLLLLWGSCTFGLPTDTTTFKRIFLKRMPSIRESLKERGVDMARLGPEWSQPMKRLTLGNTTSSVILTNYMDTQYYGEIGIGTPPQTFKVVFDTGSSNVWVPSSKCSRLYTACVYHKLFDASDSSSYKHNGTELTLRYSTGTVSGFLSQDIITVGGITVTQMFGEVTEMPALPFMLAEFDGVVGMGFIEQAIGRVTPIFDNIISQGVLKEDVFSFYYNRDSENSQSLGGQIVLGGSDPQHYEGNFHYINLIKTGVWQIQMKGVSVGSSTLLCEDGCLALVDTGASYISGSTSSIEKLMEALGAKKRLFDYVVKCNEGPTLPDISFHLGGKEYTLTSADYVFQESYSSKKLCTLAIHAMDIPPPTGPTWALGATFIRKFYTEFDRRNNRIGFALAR

Renin [3] = biological target: T2, Renin; assay: Tested for inhibition of human plasma renin; format: cell-free
Outline: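 Human plasma containing EDTA-2Na (14 mM) and neomycin sulfate (0.3%) mixed with 0.5 M phosphate buffer pH 7.0, Phe-Ala-Pro (20 mM aqueous stock) and inhibitor in DMSO; 60 min at 37 °C; angiotensin I generated quantified by radioimmunoassay.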

Cathepsin D = biological target: T3, Cathepsin D (Bos taurus, UniProt P80209); assay: Tested for inhibition of Cathepsin D from bovine; outline: as §1
T3 sequence (P80209 whole entry): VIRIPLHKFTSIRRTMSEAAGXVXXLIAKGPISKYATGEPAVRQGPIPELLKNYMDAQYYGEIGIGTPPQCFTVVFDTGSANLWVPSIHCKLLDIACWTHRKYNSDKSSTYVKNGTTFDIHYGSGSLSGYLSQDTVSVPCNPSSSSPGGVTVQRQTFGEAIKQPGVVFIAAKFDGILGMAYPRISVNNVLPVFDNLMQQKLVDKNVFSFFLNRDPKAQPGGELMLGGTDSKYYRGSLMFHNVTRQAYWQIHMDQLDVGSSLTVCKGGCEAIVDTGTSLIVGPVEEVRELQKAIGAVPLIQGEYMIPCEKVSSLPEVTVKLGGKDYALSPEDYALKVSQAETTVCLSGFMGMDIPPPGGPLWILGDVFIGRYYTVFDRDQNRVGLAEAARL

Pepsin A, sequence (P00791 whole entry): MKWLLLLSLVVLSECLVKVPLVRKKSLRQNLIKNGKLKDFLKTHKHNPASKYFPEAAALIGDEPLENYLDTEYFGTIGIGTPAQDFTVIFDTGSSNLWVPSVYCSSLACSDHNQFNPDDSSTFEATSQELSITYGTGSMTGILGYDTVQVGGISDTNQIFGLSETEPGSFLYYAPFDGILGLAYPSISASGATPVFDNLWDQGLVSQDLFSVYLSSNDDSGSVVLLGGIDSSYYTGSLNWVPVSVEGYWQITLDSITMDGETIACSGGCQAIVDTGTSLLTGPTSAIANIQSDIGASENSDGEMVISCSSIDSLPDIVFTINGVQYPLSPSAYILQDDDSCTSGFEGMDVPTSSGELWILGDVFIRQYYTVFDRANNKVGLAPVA

Row | IC50 (Pepsin A) | IC50 [1] | IC50 (Renin [2]) | IC50 (Renin [3]) | IC50 (Cathepsin D) | SMILES
1 | 18 nM | > 100000 nM | – | – | – | CC(C)CC(=O)N[C@H](C(=O)N[C@H](C(=O)N[C@@H](CC(C)C)[C@@H](O)CC(=O)N[C@@H](C)C(=O)N[C@@H](CC(C)C)[C@@H](O)CC(=O)O)C(C)C)C(C)C [PEPSTATIN]
2 | – | – | 2500 nM | 2300 nM | – | CC(C)OC(=O)[C@H](O)[C@H](CC1CCCCC1)NC(=O)[C@@H](Cc1c[nH]cn1)NC(=O)[C@@H](CC(=O)N1CCOCC1)Cc1cccc2ccccc12
3 | – | – | 4200 nM | 1500 nM | – | CC(C)OC(=O)[C@H](O)[C@H](CC1CCCCC1)NC(=O)[C@H](Cc1c[nH]cn1)NC(=O)[C@H](CC(=O)N1CCOCC1)Cc1cccc2ccccc12
4 | – | – | 110 nM | 270 nM | – | CC(C)OC(=O)C(O)[C@@H](Cc1ccccc1)NC(=O)[C@H](Cc1cnc[nH]1)NC(=O)[C@@H](CC(=O)N1CCOCC1)Cc1cccc2ccccc12 (some centres not stated)
5 | – | – | 3500 nM | 2100 nM | – | CC(C)OC(=O)[C@H](O)[C@@H](CC1CCCCC1)NC(=O)[C@H](Cc1c[nH]cn1)NC(=O)[C@@H](CC(=O)N1CCOCC1)Cc1cccc2ccccc12
6 | – | – | 2700 nM | 4200 nM | – | CC(C)OC(=O)[C@@H](O)[C@@H](CC1CCCCC1)NC(=O)[C@H](Cc1c[nH]cn1)NC(=O)[C@@H](CC(=O)N1CCOCC1)Cc1cccc2ccccc12
7 | > 100000 nM | > 100000 nM | 2.4 nM | 4.7 nM | 80000 nM | CC(C)OC(=O)[C@H](O)[C@H](CC1CCCCC1)NC(=O)[C@H](Cc1c[nH]cn1)NC(=O)[C@@H](CC(=O)N1CCOCC1)Cc1cccc2ccccc12
